This note sets out measurements from ChEMBL document CHEMBL3351861, “New synthetic sulfone derivatives inhibit growth, adhesion and the leucine arylamidase APE2 gene expression of Candida albicans in vitro” (2015).

The test system of assay [1] is Candida albicans. Description: Antifungal activity against Candida albicans CAI4 expressing delta-cph1 gene assessed as growth inhibition at 0.25 ug/ml by CLSI M27-A3 method. In kind it is functional. The following applies: read-out: GI. An outline of the steps:
(§1)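 CLSI M27-A3 broth microdilution in RPMI, read after 48 h. Strains pre-grown 18 h in YEPD at 30°C. Final inoculum 0.5×10^2–2.5×10^3 cells/ml. Two-fold dilutions in RPMI came from a 1600 µg/ml stock in water with 9% DMSO; final DMSO was 0.09%. OD405 read, % inhibition = 100 − (CTW−SCW)/(GCW−SCW). Triplicate on three occasions, mean±SD.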

Assay [2] deals with Candida albicans. Description: Antifungal activity against Candida albicans CAI4 expressing delta-cph1/delta-efg1 (EFG1) gene assessed as growth inhibition at 0.25 ug/ml by CLSI M27-A3 method. The conditions noted are these: read-out: GI. In kind it is functional. Put shortly:
as §1

Assay [3] has as its system Candida albicans. The assay is described as follows: Antifungal activity against Candida albicans 90028 assessed as growth inhibition at by CLSI M27-A3 method. In kind it is functional.
Assay [4] relates to Candida albicans. Description: Antifungal activity against Candida albicans CAI4 expressing delta-efg1 (EFG1) gene assessed as growth inhibition at by CLSI M27-A3 method. In kind it is functional.
For assay [5], the system named is Candida albicans. The assay is described as follows: Reduction in APE2 gene expression in compound pre-treated Candida albicans CAI4 expressing delta-efg1 gene grown on human Caco2 cells monolayer at 16 ug/ml pre-treated for 2 hrs measured after 6 hrs by RT-PCR method. In kind it is functional, Caco-2. An outline of the steps:
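Caco-2 was seeded at 1.2×10^5 cells/ml in EMEM (10% FCS, 1 mM pyruvate, no antibiotics) for 18 h at 37°C, 5% CO2. Yeast (10^4 cfu/ml) was pre-incubated 2 h in RPMI with 16 µg/ml sulfone, washed, resuspended in RPMI and inoculated onto the monolayer at 37°C. APE2 mRNA was measured by SYBR qPCR against ACT1 (2^-ΔΔCt, 90028 calibrator), in triplicate.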

In assay [6] the test system is Candida albicans. The assay is described as follows: Reduction in APE2 gene expression in compound pre-treated Candida albicans CAI4 expressing delta-cph1/delta-efg1 (EFG1) gene grown on human Caco2 cells monolayer at 16 ug/ml pre-treated for 2 hrs measured after 18 hrs by RT-PCR method. In kind it is functional, Caco-2. Put shortly: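 Blastoconidia are pre-incubated 2 h with 16 µg/ml sulfone in RPMI. They are then washed, resuspended in RPMI and placed on Caco-2 monolayers at 37°C, with RNA taken at 6 or 18 h. Real-time RT-PCR uses SYBR Green with 250 nM primers and 60 ng cDNA: 95°C 15 min, then 45 cycles of 94°C 15 s and 60°C 1 min, plus a melt curve. APE2 is normalized to ACT1 by 2^-ΔΔCt with 90028 as calibrator; three experiments.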

The subject of assay [7] is Candida albicans. The assay is described as follows: Antifungal activity against Candida albicans CAI4 expressing delta-efg1 gene assessed as growth inhibition at 16 ug/ml by CLSI M27-A3 method. The conditions noted are these: read-out: GI. In kind it is functional. Put shortly: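 CLSI M27-A3 broth microdilution in RPMI. Final inoculum 0.5×10^2 to 2.5×10^3 cells/ml. Seven two-fold concentrations from 0.25 to 16 µg/ml, with DMSO held at 0.09% (v/v) in all wells. Compound-free growth controls and sterility controls are run for each strain. […] Triplicate on three occasions.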

Assay [8] relates to Candida albicans. The assay is described as follows: Antifungal activity against Candida albicans 90028 assessed as growth inhibition at 8 ug/ml by CLSI M27-A3 method. In kind it is functional. The conditions noted are these: read-out: GI. Put shortly: as §1
Assay [9] concerns Candida albicans. Description: Antifungal activity against Candida albicans CAI4 expressing delta-cph1 (CPH1) gene assessed as growth inhibition at 4 ug/ml by CLSI M27-A3 method. The conditions noted are these: read-out: GI. In kind it is functional. An outline of the steps: as §1
Assay [10] relates to Candida albicans. Description: Antifungal activity against Candida albicans CAI4 expressing delta-cph1/delta-efg1 (EFG1) gene assessed as growth inhibition at 4 ug/ml by CLSI M27-A3 method. In kind it is functional. The conditions noted are these: read-out: GI. An outline of the steps: as §1
Assay [11] deals with Candida albicans. Description: Antifungal activity against Candida albicans CAI4 expressing delta-efg1 (EFG1) gene assessed as growth inhibition at 2 ug/ml by CLSI M27-A3 method. In kind it is functional. The following applies: read-out: GI. Put shortly: as §1
Assay [12] has as its system Candida albicans. The assay is described as follows: Antifungal activity against Candida albicans CAI4 expressing delta-cph1 (CPH1) gene assessed as growth inhibition at 0.5 ug/ml by CLSI M27-A3 method. In kind it is functional. The conditions noted are these: read-out: GI. Put shortly:
as §1

Assay [13] concerns Candida albicans. The assay is described as follows: Antifungal activity against Candida albicans CAI4 expressing delta-efg1 gene assessed as growth inhibition at 0.5 ug/ml by CLSI M27-A3 method. In kind it is functional. The conditions noted are these: read-out: GI. An outline of the steps:
as §1

For assay [14], the system named is Candida albicans. Description: Antifungal activity against Candida albicans CAI4 expressing delta-efg1 (EFG1) gene assessed as growth inhibition at 0.5 ug/ml by CLSI M27-A3 method. In kind it is functional. The conditions noted are these: read-out: GI. An outline of the steps: as §1
The test system of assay [15] is Candida albicans. Description: Antifungal activity against Candida albicans CAI4 expressing delta-cph1/delta-efg1 (EFG1) gene assessed as growth inhibition at 0.5 ug/ml by CLSI M27-A3 method. The conditions noted are these: read-out: GI. In kind it is functional. Put shortly:
as §1

Assay [16] relates to Candida albicans. The assay is described as follows: Inhibition of cell adhesion of compound pre-treated Candida albicans 90028 to human Caco2 cells assessed as cell adhesion level at 8 ug/ml pre-incubated for 18 hrs by colony counting method (reference value: 1.58 +/- 0.67%). In kind it is functional, Caco-2. Also on record: scale not given: the % may be the effect or the level left.

Assay [17] deals with Candida albicans. The assay is described as follows: Inhibition of cell adhesion of compound pre-treated Candida albicans CAI4 expressing delta-cph1 (CPH1) gene to human Caco2 cells assessed as cell adhesion level at 8 ug/ml pre-incubated for 18 hrs by colony counting method (reference value: 5.37 +/- 12.4%). In kind it is functional, Caco-2. Also on record: scale not given: the % may be the effect or the level left.

The subject of assay [18] is Candida albicans. The assay is described as follows: Inhibition of cell adhesion of compound pre-treated Candida albicans CAI4 expressing delta-cph1 gene to human Caco2 cells assessed as cell adhesion level at 2 ug/ml pre-incubated for 18 hrs by colony counting method (reference value: 1.6 +/- 0.65%). In kind it is functional, Caco-2. Also on record: scale not given: the % may be the effect or the level left.

Assay [19] concerns Candida albicans. The assay is described as follows: Reduction in APE2 gene expression in compound pre-treated Candida albicans CAI4 expressing delta-cph1 gene grown under YEPD medium at 16 ug/ml pre-treated for 2 hrs measured after 18 hrs by RT-PCR method. In kind it is functional. Put shortly:
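Blastoconidia from YEPD (10^4 cfu/ml) are washed and exposed 2 h to 16 µg/ml sulfone in YEPD. They are then washed and regrown 18 h at 30°C in YEPD before RNA extraction. Real-time RT-PCR uses SYBR Green with 250 nM primers and 60 ng cDNA: 95°C 15 min, then 45 cycles of 94°C 15 s and 60°C 1 min, plus a dissociation curve. APE2 is normalized to ACT1 by 2^-ΔΔCt with strain 90028 as calibrator; three experiments.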

In assay [20] the test system is Candida albicans. Description: Inhibition of cell adhesion of compound pre-treated Candida albicans SC5314 to human Caco2 cells assessed as cell adhesion level at 8 ug/ml pre-incubated for 2 hrs by colony counting method (reference value: 1.1 +/- 1.1%). Details: scale not given: the % may be the effect or the level left.
Assay [21] deals with Candida albicans. Description: Inhibition of cell adhesion of compound pre-treated Candida albicans CAI4 expressing delta-cph1 gene to human Caco2 cells assessed as cell adhesion level at 16 ug/ml pre-incubated by colony counting method (reference value: 1.6 +/- 0.65%). Details: scale not given: the % may be the effect or the level left.
Assay [22] deals with Candida albicans. The assay is described as follows: Inhibition of cell adhesion of compound pre-treated Candida albicans CAI4 expressing delta-efg1 (EFG1) gene to human Caco2 cells assessed as cell adhesion level at 8 ug/ml pre-incubated for 18 hrs by colony counting method (reference value: 2.6 +/- 2.33%). In kind it is functional, Caco-2. Details: scale not given: the % may be the effect or the level left.

By MIC90 is commonly meant the lowest concentration that inhibits either 90% of growth or 90% of the strains tested, depending on the study.

Molecules are shown by their SMILES. ≈ marks a conversion by molar mass, not a printed value.

For the molecule `NNc1ccc(S(=O)(=O)C(Cl)(Br)Br)cc1[N+](=O)[O-]`, the inhibition of growth at 0.25 µg/mL in the assay on Candida albicans [1] came to 20%; in the assay on Candida albicans [2], 72%. For the same molecule, the MIC90 with Candida albicans [3] and in the assay with Candida albicans [4] was 4 µg/mL (≈ 9.45 µM) in each case. Moreover, the “fold change (FC)” value was determined as 10.27 with Candida albicans [5] and 3.55 in the assay on Candida albicans [6]. Further, in the assay on Candida albicans [7], the inhibition of growth at 16 µg/mL stood at 100%. Further, in the assay with Candida albicans [8], the inhibition of growth at 8 µg/mL was determined as 100%. For the same molecule, the inhibition of growth at 4 µg/mL in the assay on Candida albicans [9] and in the assay with Candida albicans [10] was 99.1% each time. Besides, the inhibition of growth at 2 µg/mL with Candida albicans [11] came out at 99.1%. Besides, the inhibition of growth at 0.5 µg/mL in the assay with Candida albicans [12] was 98.8%; with Candida albicans [13], 97.9%; in the assay on Candida albicans [14], 98.8%; in the assay on Candida albicans [15] it was 98.8%. Further, the Activity is listed as 2.66% in the assay with Candida albicans [16]; 0.9% in the assay with Candida albicans [17]; 0.51% in the assay on Candida albicans [18]; 0.45% in the assay on Candida albicans [20]; 0.37% in the assay on Candida albicans [21]. For the same molecule, in the assay with Candida albicans [19], the ΔCt is given as 0.11.

In the case of `O=[N+]([O-])c1cc(S(=O)(=O)C(Cl)(Cl)Br)ccc1Cl`, the inhibition of growth at 0.25 µg/mL came out at 97.4% in the assay on Candida albicans [1] and 96.5% in the assay with Candida albicans [2]. Besides, the MIC90 in the assay on Candida albicans [3] and with Candida albicans [4] was 16 µg/mL (≈ 41.7 µM) in each case. Moreover, the inhibition of growth at 16 µg/mL with Candida albicans [7] was determined as 99.6%. Besides, in the assay on Candida albicans [8], the inhibition of growth at 8 µg/mL amounted to 99.5%. The figures for the inhibition of growth at 4 µg/mL in the assay on Candida albicans [9] and in the assay on Candida albicans [10] were 99.7% and 99.5%, respectively. Moreover, the inhibition of growth at 2 µg/mL in the assay on Candida albicans [11] stood at 99.3%. Moreover, the inhibition of growth at 0.5 µg/mL in the assay with Candida albicans [12] stood at 97.1%; in the assay with Candida albicans [13], 98.7%; in the assay with Candida albicans [14], 99%; in the assay with Candida albicans [15], 98.8%. Also, the Activity was 2.2% in the assay on Candida albicans [16]; 2.78% with Candida albicans [17]; 1.13% in the assay with Candida albicans [22]; 0.43% in the assay on Candida albicans [18]; 0.36% with Candida albicans [20]; 0.56% in the assay with Candida albicans [21].

In the case of `O=[N+]([O-])c1cc(S(=O)(=O)C(Cl)Cl)ccc1Cl`, the inhibition of growth at 0.25 µg/mL came out at 97.7% in the assay on Candida albicans [1] and 98.8% in the assay with Candida albicans [2]. Further, the MIC90 with Candida albicans [3] and in the assay with Candida albicans [4] was 16 µg/mL (≈ 52.5 µM) throughout. Further, in the assay with Candida albicans [7], the inhibition of growth at 16 µg/mL was 99.5%. In addition, in the assay with Candida albicans [8], the inhibition of growth at 8 µg/mL was determined as 99.3%. For the same molecule, the inhibition of growth at 4 µg/mL in the assay on Candida albicans [9] stood at 98.7%; with Candida albicans [10] it was 99.3%. Moreover, the inhibition of growth at 2 µg/mL in the assay with Candida albicans [11] was determined as 98.1%. Also, the inhibition of growth at 0.5 µg/mL in the assay on Candida albicans [12] worked out at 96.7%; in the assay with Candida albicans [13] it was 99.4%; with Candida albicans [14] it was 95.4%; with Candida albicans [15] it was 99%. Further, the Activity in the assay with Candida albicans [16] amounted to 2.05%; in the assay on Candida albicans [17], 0.71%; with Candida albicans [22] it was 1.18%; with Candida albicans [18], 0.8%; in the assay on Candida albicans [21] it was 1.03%.
